Assay results: ChEMBL document CHEMBL1122708, “Preparation and antibacterial activities of new 1,2,3-diazaborine derivatives and analogues” (1984)
≈ marks a conversion by molar mass, not a printed value.

Key:
[1] = tested on: Klebsiella pneumoniae; test: Minimum inhibitory concentration of compound against Klebsiella pneumoniae delta 217; assay type: functional
[2] = tested on: Escherichia coli; test: Antibacterial activity againist Escherichia coli 120 infected NMRI mice after peroral administration; assay type: functional; settings: po
Outline: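 ED50 in NMRI mice infected intraperitoneally with E. coli 120; compound given orally immediately and 5 h after infection.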

[3] = tested on: Klebsiella aerogenes; test: Minimum inhibitory concentration of compound against Enterobacter aerogenes delta 220; assay type: functional
[4] = tested on: Neisseria gonorrhoeae; test: Minimum inhibitory concentration of compound against Neisseria gonorrhoeae W2; assay type: functional
Outline: (§1)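 Agar dilution on Kellogg agar, 10⁶ colony forming units, incubated 20 h at 36 °C in 5% CO₂; MIC is the lowest concentration giving no visible growth.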

[5] = tested on: Proteus mirabilis; test: Minimum inhibitory concentration against Proteus mirabilis delta 89; assay type: functional
[6] = tested on: Salmonella typhimurium; test: Minimum inhibitory concentration of compound against Salmonella Typhimurium delta 119; assay type: functional, Salmonella enterica subsp. enterica serovar Typhimurium; settings: Salmonella enterica
[7] = tested on: Escherichia coli; test: Minimum inhibitory concentration of compound against Escherichia coli delta 120; assay type: functional
[8] = tested on: Neisseria gonorrhoeae; test: Minimum inhibitory concentration of compound against Neisseria gonorrhoeae AS 7720; assay type: functional; outline: as §1

| SMILES | MIC [1] [µg/mL] | ED50 [2] [mg/kg] | MIC [3] [µg/mL] | MIC [4] [µg/mL] | MIC [5] [µg/mL] | MIC [6] [µg/mL] | MIC [7] [µg/mL] | MIC [8] [µg/mL] |
| --- | --- | --- | --- | --- | --- | --- | --- | --- |
| CCCS(=O)(=O)N1N=Cc2cc(Cl)ccc2B1O | 1.56 (≈ 5.44 µM) | 14 | 25 (≈ 87.2 µM) | 2 (≈ 6.98 µM) | 2.5 (≈ 8.72 µM) | 3.12 (≈ 10.9 µM) | 10 (≈ 34.9 µM) | 2 (≈ 6.98 µM) |
| Cc1ccc(S(=O)(=O)N2N=Cc3sc(Br)cc3B2O)cc1 | 1.56 (≈ 4.05 µM) | ~15 | 25 (≈ 64.9 µM) | 2 (≈ 5.19 µM) | 1.56 (≈ 4.05 µM) | 3.12 (≈ 8.1 µM) | 6.25 (≈ 16.2 µM) | 0.5 (≈ 1.3 µM) |
| Cc1ccc2c(c1)C=NN(S(C)(=O)=O)B2O | 6.25 (≈ 26.3 µM) | 42 | > 50 | > 8 | 25 (≈ 105 µM) | 12.5 (≈ 52.5 µM) | 25 (≈ 105 µM) | > 8 |
| Cc1ccc(S(=O)(=O)N2N=Cc3cc(C)sc3B2O)c(Cl)c1 | 3.12 (≈ 8.8 µM) | 25 | 50 (≈ 141 µM) | 1 (≈ 2.82 µM) | 1.56 (≈ 4.4 µM) | 6.25 (≈ 17.6 µM) | 50 (≈ 141 µM) | 1 (≈ 2.82 µM) |
| O=S(=O)(c1ccccc1)N1N=Cc2ccc(O)cc2B1O | 50 (≈ 165 µM) | 100 | > 50 | > 8 | 50 (≈ 165 µM) | 12.5 (≈ 41.4 µM) | 50 (≈ 165 µM) | > 8 |
| O=S(=O)(c1cc(Cl)c(Cl)cc1Cl)N1N=Cc2oc(Br)cc2B1O | 50 (≈ 109 µM) | > 300 | > 50 | 2 (≈ 4.36 µM) | 6.25 (≈ 13.6 µM) | 50 (≈ 109 µM) | > 50 | 0.5 (≈ 1.09 µM) |
| Cc1ccc(S(=O)(=O)N2N=Cc3ccc(Br)cc3B2O)cc1 | 6.25 (≈ 16.5 µM) | ~30 | > 50 | 8 (≈ 21.1 µM) | 12.5 (≈ 33 µM) | 6.25 (≈ 16.5 µM) | 50 (≈ 132 µM) | 2 (≈ 5.28 µM) |
| O=S(=O)(c1ccccc1)N1N=Cc2sc(Br)cc2B1O | 0.78 (≈ 2.1 µM) | ~20 | 12.5 (≈ 33.7 µM) | 2 (≈ 5.39 µM) | 1.56 (≈ 4.2 µM) | 0.78 (≈ 2.1 µM) | 3.12 (≈ 8.41 µM) | 1 (≈ 2.7 µM) |
| Cc1ccc(S(=O)(=O)N2N=Cc3c(ccc4ccccc34)B2O)cc1 | 25 (≈ 71.4 µM) | > 100 | > 50 | 8 (≈ 22.8 µM) | 3.12 (≈ 8.91 µM) | > 50 | > 50 | 2 (≈ 5.71 µM) |
| Cc1ccc(S(=O)(=O)N2N=Cc3sc(Cl)cc3B2O)cc1 | 2.5 (≈ 7.34 µM) | 28 | 50 (≈ 147 µM) | 1 (≈ 2.94 µM) | 1.56 (≈ 4.58 µM) | 5 (≈ 14.7 µM) | 25 (≈ 73.4 µM) | 1 (≈ 2.94 µM) |
| Cc1ccc(S(=O)(=O)N2N=Cc3oc(C)cc3B2O)cc1 | 1.56 (≈ 5.13 µM) | ~10 | 25 (≈ 82.2 µM) | 8 (≈ 26.3 µM) | 3.12 (≈ 10.3 µM) | 3.12 (≈ 10.3 µM) | 12.5 (≈ 41.1 µM) | 1 (≈ 3.29 µM) |
| Cc1ccc(S(=O)(=O)N2N=Cc3oc(Br)cc3B2O)cc1 | 3.12 (≈ 8.46 µM) | ~30 | 25 (≈ 67.7 µM) | 8 (≈ 21.7 µM) | 3.12 (≈ 8.46 µM) | 3.12 (≈ 8.46 µM) | 12.5 (≈ 33.9 µM) | 2 (≈ 5.42 µM) |
| CS(=O)(=O)N1N=Cc2sccc2B1O | > 50 | 113 | > 50 | > 8 | > 50 | > 50 | > 50 | > 8 |
| Cc1cc2c(s1)C=NN(S(=O)(=O)c1ccccc1C)B2O | 0.78 (≈ 2.44 µM) | 50 | 50 (≈ 156 µM) | 0.5 (≈ 1.56 µM) | 1.56 (≈ 4.87 µM) | 6.25 (≈ 19.5 µM) | 25 (≈ 78.1 µM) | 0.5 (≈ 1.56 µM) |
| Cc1ccc(S(=O)(=O)N2N=Cc3cc(F)ccc3B2O)cc1 | 6.25 (≈ 19.6 µM) | ~25 | > 50 | 8 (≈ 25.1 µM) | 6.25 (≈ 19.6 µM) | 6.25 (≈ 19.6 µM) | 25 (≈ 78.6 µM) | 2 (≈ 6.29 µM) |
| Cc1ccc(S(=O)(=O)N2N=Cc3cc(Br)ccc3B2O)cc1 | 6.25 (≈ 16.5 µM) | ~40 | > 50 | 2 (≈ 5.28 µM) | 1.56 (≈ 4.12 µM) | 6.25 (≈ 16.5 µM) | 25 (≈ 66 µM) | 1 (≈ 2.64 µM) |
| CC(=O)Nc1ccc(S(=O)(=O)N2N=Cc3sc(Br)cc3B2O)c(Cl)c1 | 3.12 (≈ 6.75 µM) | 208 | 25 (≈ 54 µM) | 1 (≈ 2.16 µM) | 6.25 (≈ 13.5 µM) | 3.12 (≈ 6.75 µM) | 50 (≈ 108 µM) | 1 (≈ 2.16 µM) |
| CC(=O)Nc1ccc(S(=O)(=O)N2N=Cc3sc(Br)cc3B2O)cc1 | 3.12 (≈ 7.29 µM) | 55 | 25 (≈ 58.4 µM) | 1 (≈ 2.34 µM) | 3.12 (≈ 7.29 µM) | 3.12 (≈ 7.29 µM) | 25 (≈ 58.4 µM) | 1 (≈ 2.34 µM) |
| CCCS(=O)(=O)N1N=Cc2sccc2B1O | 1.56 (≈ 6.04 µM) | 28 | 25 (≈ 96.8 µM) | 8 (≈ 31 µM) | 25 (≈ 96.8 µM) | 3.12 (≈ 12.1 µM) | 6.25 (≈ 24.2 µM) | 8 (≈ 31 µM) |
